This passage reports MIC90 and IC50 results from ChEMBL document CHEMBL4339182, “Pyridine and nitro-phenyl linked 1,3,4-thiadiazoles as MDR-TB inhibitors” (Eur J Med Chem, 2019).

Experiment [1] relates to Mycobacterium tuberculosis. In words: Antimycobacterial activity against Mycobacterium tuberculosis H37Rv incubated for 12 to 28 days by agar dilution method. The experiment is classed as functional. Put shortly: (§1)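 Conventional Lowenstein-Jensen agar dilution. Compound stock dilutions in DMSO (200 to 1.56 µg/mL) were added to liquid L.J. medium, which was then sterilized by inspissation. Culture was harvested in 0.85% saline. Tubes were kept 24 h at 37 °C, streaked with 5 x 10⁴ bacilli per tube, and incubated at 37 °C. Growth was read at days 12, 22 and 28 against drug-free controls. MIC was the lowest concentration giving no colonies or fewer than 20 (≥99% inhibition), converted from µg/mL to µM.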
For orientation: Agar dilution tests growth on a series of plates holding different concentrations.

The subject of experiment [2] is Mycobacterium tuberculosis. The experiment can be described thus: Antimycobacterial activity against Mycobacterium tuberculosis MDR-TB incubated for 12 to 28 days by agar dilution method. The experiment is classed as functional. Summed up: as §1
The subject of experiment [3] is Vero. In words: Cytotoxicity against African green monkey Vero cells assessed as reduction in cell viability incubated for 72 hrs by MTT assay. The experiment is classed as cell-based. As to conditions: Chlorocebus sabaeus. Summed up: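 Vero cells were grown in DMEM with 2 mM Na₂CO₃ and 10% FBS at 37 °C under 5% CO₂ until confluent, then diluted in PBS. Compounds came from DMSO stocks diluted in medium, with 1% DMSO final. Exposure was 72 h at 37 °C. Monolayers were washed with warm HBSS, then MTS-PMS was added for 3 h and absorbance read at 490 nm.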
In general terms: Tetrazolium assays rely on reduction of a dye to a coloured formazan, in cell work by metabolically active cells.

Experiment [4] concerns Mycobacterium tuberculosis. The experiment can be described thus: Antimycobacterial activity against Mycobacterium tuberculosis H37Rv ATCC 27294 by microplate alamar blue assay. The experiment is classed as functional. In general terms: The colour change of resazurin is a common sign of viable cells or microbes.

The structures appear in SMILES notation. Values after ≈ are worked out from the molar mass of the structure shown. Bounds are passed on as bounds.

For `CCC(=O)Nc1nnc(-c2ccc([N+](=O)[O-])cc2)s1`, the MIC90 was 89 µM (≈ 24.8 µg/mL) in experiment [1] and over 200 µM in experiment [2].

`O=C(CCl)Nc1nnc(-c2ccc([N+](=O)[O-])cc2)s1`: the MIC90 in experiment [1] was 168 µM (≈ 50.2 µg/mL); in experiment [2], over 200 µM.

Turning to `O=C(Nc1nnc(-c2cccc([N+](=O)[O-])c2)s1)c1ccc([N+](=O)[O-])cc1`, in experiment [3], the concentration for half-maximal inhibition (IC50) was 268 µM. In addition, the MIC90 is 33 µM (≈ 12.3 µg/mL) in experiment [1] and 134 µM (≈ 49.8 µg/mL) in experiment [2].

For `CCCC(=O)Nc1nnc(-c2ccncc2)s1`, the MIC90 in experiment [1] is 201 µM (≈ 49.9 µg/mL); in experiment [2], over 200 µM.

Take `O=C(Nc1nnc(-c2ccc([N+](=O)[O-])cc2)s1)c1ccccc1`: the MIC90 turned out to be 38 µM (≈ 12.4 µg/mL) in experiment [1] and 306 µM (≈ 99.9 µg/mL) in experiment [2].

For `O=C(Nc1nnc(-c2ccc([N+](=O)[O-])cc2)s1)c1ccco1`, in experiment [3], the IC50 turned out to be 306 µM. Further, the MIC90 in experiment [1] and in experiment [2] was 9.87 µM (≈ 3.12 µg/mL) each time.

With `CC(C)(C)C(=O)Nc1nnc(-c2ccc([N+](=O)[O-])cc2)s1`, the MIC90 in experiment [1] was 204 µM (≈ 62.5 µg/mL); in experiment [2], over 200 µM.

With `CCCCC(=O)Nc1nnc(-c2ccc([N+](=O)[O-])cc2)s1`, the IC50 in experiment [3] turned out to be 278 µM. The MIC90 in experiment [1] came to 40 µM (≈ 12.3 µg/mL); in experiment [2] it was 163 µM (≈ 49.9 µg/mL).

As to `CCCC(=O)Nc1nnc(-c2cccc([N+](=O)[O-])c2)s1`, the MIC90 is 42 µM (≈ 12.3 µg/mL) in experiment [1] and over 200 µM in experiment [2].

On to `O=C(Nc1nnc(-c2ccncc2)s1)C(Cl)(Cl)Cl`, for which the MIC90 in experiment [1] and in experiment [2] was over 200 µM each time.

Turning to `O=C(CCl)Nc1nnc(-c2cccc([N+](=O)[O-])c2)s1`, the figures for the MIC90 in experiment [1] and in experiment [2] were 21 µM (≈ 6.27 µg/mL) and over 200 µM, respectively.

For the compound `O=C(Nc1nnc(-c2ccncc2)s1)c1cccs1`, the MIC90 in experiment [1] was 21 µM (≈ 6.06 µg/mL); in experiment [2], over 200 µM.

For `O=C(Cl)CCCCC(=O)Nc1nnc(-c2ccncc2)s1`, the MIC90 is 192 µM (≈ 62.4 µg/mL) in experiment [1] and over 200 µM in experiment [2].

Consider `CC(Cl)CC(=O)Nc1nnc(-c2ccncc2)s1` (stereo not drawn), for which the MIC90 in experiment [1] and in experiment [2] was over 200 µM each time.

In the case of `O=C(CCCCl)Nc1nnc(-c2ccc([N+](=O)[O-])cc2)s1`, the MIC90 is 153 µM (≈ 50 µg/mL) in experiment [1] and over 200 µM in experiment [2].

`O=C(Nc1nnc(-c2ccc([N+](=O)[O-])cc2)s1)c1ccc([N+](=O)[O-])cc1`: in experiment [3], the half-maximal inhibitory concentration (IC50) turned out to be 290 µM. Further, the MIC90 worked out at 16.8 µM (≈ 6.25 µg/mL) in experiment [1] and 67 µM (≈ 24.9 µg/mL) in experiment [2].

Turning to `CCCCC(=O)Nc1nnc(-c2cccc([N+](=O)[O-])c2)s1`, the half-inhibitory concentration (IC50) in experiment [3] turned out to be 289 µM. Further, the MIC90 in experiment [1] was 40 µM (≈ 12.3 µg/mL); in experiment [2], 163 µM (≈ 49.9 µg/mL).

`O=C(CCl)Nc1nnc(-c2ccncc2)s1`: the figures for the MIC90 in experiment [1] and in experiment [2] were 196 µM (≈ 49.9 µg/mL) and over 200 µM, respectively.

In the case of `O=C(CSc1nnc(-c2ccc([N+](=O)[O-])o2)s1)Oc1ccccc1`, in experiment [4], the MIC90 was 0.78 µg/mL (≈ 2.15 µM).

On to `O=C(CCCCl)Nc1nnc(-c2cccc([N+](=O)[O-])c2)s1`, for which the MIC90 was 153 µM (≈ 50 µg/mL) in experiment [1] and over 200 µM in experiment [2].

With `CC(Cl)CC(=O)Nc1nnc(-c2cccc([N+](=O)[O-])c2)s1` (stereo not drawn), the MIC90 in experiment [1] and in experiment [2] was over 200 µM in each case.

Regarding `O=C(Nc1nnc(-c2ccc([N+](=O)[O-])cc2)s1)c1cccs1`, the MIC90 in experiment [1] and in experiment [2] was over 200 µM in each case.

Regarding `Cc1ccc(C(=O)Nc2nnc(-c3ccc([N+](=O)[O-])cc3)s2)cc1`, in experiment [3], the IC50 came to 310 µM. Besides, the results for the MIC90 in experiment [1] and in experiment [2] were 18.4 µM (≈ 6.26 µg/mL) and 147 µM (≈ 50 µg/mL), respectively.

For the compound `O=[N+]([O-])c1ccc(CSc2nnc(-c3ccc([N+](=O)[O-])o3)s2)cc1`, the MIC90 in experiment [4] worked out at 3.13 µg/mL (≈ 8.59 µM).

As for `O=C(Nc1nnc(-c2cccc([N+](=O)[O-])c2)s1)c1cccs1`, the figures for the MIC90 in experiment [1] and in experiment [2] were 301 µM (≈ 100 µg/mL) and over 200 µM, respectively.

For the compound `O=C(Cl)CCCCC(=O)Nc1nnc(-c2ccc([N+](=O)[O-])cc2)s1`, the values for the MIC90 in experiment [1] and in experiment [2] were 135 µM (≈ 49.8 µg/mL) and 271 µM (≈ 99.9 µg/mL), respectively.

With `CCCC(=O)Nc1nnc(-c2ccc([N+](=O)[O-])cc2)s1`, the IC50 in experiment [3] came to 301 µM. The MIC90 in experiment [1] was 42 µM (≈ 12.3 µg/mL); in experiment [2], 171 µM (≈ 50 µg/mL).

As to `COc1ccc(C(=O)Nc2nnc(-c3ccc([N+](=O)[O-])cc3)s2)cc1`, the 50% inhibitory concentration (IC50) in experiment [3] came out at 278 µM. Also, the MIC90 was determined as 35 µM (≈ 12.5 µg/mL) in experiment [1] and 140 µM (≈ 49.9 µg/mL) in experiment [2].

As to `COc1ccc(C(=O)Nc2nnc(-c3cccc([N+](=O)[O-])c3)s2)cc1`, the MIC90 in experiment [1] worked out at 35 µM (≈ 12.5 µg/mL); in experiment [2], 280 µM (≈ 99.8 µg/mL).

As for `CC(C)(C)C(=O)Nc1nnc(-c2cccc([N+](=O)[O-])c2)s1`, the MIC90 in experiment [1] was 204 µM (≈ 62.5 µg/mL); in experiment [2], over 200 µM.

Turning to `CCC(=O)Nc1nnc(-c2cccc([N+](=O)[O-])c2)s1`, the MIC90 was 89 µM (≈ 24.8 µg/mL) in experiment [1] and over 200 µM in experiment [2].

As to `O=C(Nc1nnc(-c2ccc([N+](=O)[O-])cc2)s1)C(Cl)(Cl)Cl`, the results for the MIC90 in experiment [1] and in experiment [2] were 273 µM (≈ 100 µg/mL) and over 200 µM, respectively.

With `O=C(Cl)CCCCC(=O)Nc1nnc(-c2cccc([N+](=O)[O-])c2)s1`, the MIC90 in experiment [1] was 135 µM (≈ 49.8 µg/mL); in experiment [2] it was over 200 µM.

Regarding `C/C=C/C(CCC)N(C(=O)c1ccccc1)c1nnc(-c2ccc([N+](=O)[O-])cc2)s1` (stereo not drawn), the MIC90 was 117 µM (≈ 49.4 µg/mL) in experiment [1] and over 200 µM in experiment [2].

On to `O=C(Nc1nnc(-c2cccc([N+](=O)[O-])c2)s1)c1ccccc1`, for which the MIC90 was 38 µM (≈ 12.4 µg/mL) in experiment [1] and over 200 µM in experiment [2].

Turning to `O=C(Nc1nnc(-c2cccc([N+](=O)[O-])c2)s1)c1ccco1`, the half-inhibitory concentration (IC50) in experiment [3] turned out to be 312 µM. Besides, the MIC90 is 19 µM (≈ 6.01 µg/mL) in experiment [1] and 39 µM (≈ 12.3 µg/mL) in experiment [2].

For the compound `CC(C)(C)C(=O)Nc1nnc(-c2ccncc2)s1`, the MIC90 in experiment [1] is 238 µM (≈ 62.4 µg/mL); in experiment [2], over 200 µM.

For `O=C(CCCCl)Nc1nnc(-c2ccncc2)s1`, the MIC90 in experiment [1] was 221 µM (≈ 62.5 µg/mL); in experiment [2], over 200 µM.

With `O=C(Nc1nnc(-c2ccncc2)s1)c1ccc([N+](=O)[O-])cc1`, the IC50 in experiment [3] turned out to be 369 µM. Also, the MIC90 stood at 9.93 µM (≈ 3.25 µg/mL) in experiment [1] and 76 µM (≈ 24.9 µg/mL) in experiment [2].

In the case of `CCCCC(=O)Nc1nnc(-c2ccncc2)s1`, the MIC90 in experiment [1] was 95 µM (≈ 24.9 µg/mL); in experiment [2] it was 381 µM (≈ 100 µg/mL).

Regarding `NNC(=O)c1ccncc1` [ISONIAZID], the MIC90 in experiment [1] was 3.64 µM (≈ 0.499 µg/mL); in experiment [2] it was over 200 µM.

As to `CO[C@H]1/C=C/O[C@@]2(C)Oc3c(C)c(O)c4c(O)c(c(/C=N/N5CCN(C)CC5)c(O)c4c3C2=O)NC(=O)/C(C)=C\C=C\[C@H](C)[C@H](O)[C@@H](C)[C@@H](O)[C@@H](C)[C@H](OC(C)=O)[C@@H]1C` [RIFAMPIN], the MIC90 in experiment [1] turned out to be 0.152 µM (≈ 0.125 µg/mL); in experiment [2] it was 128 µM (≈ 105 µg/mL).

With `CN[C@@H]1C[C@H]2O[C@@](C)([C@@H]1OC)n1c3ccccc3c3c4c(c5c6ccccc6n2c5c31)C(=O)NC4` [STAUROSPORINE], in experiment [3], the half-inhibitory concentration (IC50) was determined as 0.028 µM.

As a reminder, the MIC90 is the lowest concentration that inhibits either 90% of growth or 90% of the strains tested, depending on the study. Usually IC50 stands for the point on the concentration scale where inhibition reaches its midpoint.
